ChEMBL document CHEMBL5260861, “Examination of aminophenol-containing compounds designed as antiproliferative agents and potential atypical retinoids” (2023)
Active and inactive are the calls of the source. No cut-off for these calls is given here.

Experiments:
MCF7 [1] = experiment: Antiproliferative activity against human MCF7 cells assessed as inhibition of cell growth at 4 uM incubated for 72 hrs by MTT assay; format: functional
Outline: (§1)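 Cells seeded at 1–4 × 10^4 cells/mL in RPMI 1640 with 10% FBS and 1 mM HEPES, 37 °C, 5% CO2. After 24 h, compounds added at various concentrations for 72 h; controls received 0.1% DMSO. Viable cells measured by MTT. Percent net growth calculated relative to control, correcting for initial absorbance. Mean ± SD (n = 3).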

PC-3 [2] = experiment: Antiproliferative activity against human PC-3 cells assessed as inhibition of cell growth at 4 uM incubated for 72 hrs by MTT assay; format: functional; outline: as §1
MCF7 [3] = experiment: Inhibition of Akt phosphorylation in human MCF7 cells assessed as decrease in phosphorylated Akt level at 10 uM incubated for 72 hrs by immunoblotting analysis; format: cell-based
Outline: (§2)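 Cells seeded at 2 × 10^4 cells/mL and grown 24 h, then given 10 μM compound or DMSO for 72 h. Whole-cell lysates prepared in NP40 buffer (25 mM Tris-HCl pH 8, 150 mM NaCl, 0.5% NP40, NaF, Na3VO4, protease inhibitors), quantified by BCA. Lysates run on SDS-PAGE and blotted. Probed for Bcl-2, Bcl-xL, ERK/p-ERK, Akt/p-Akt and β-actin. Control set to 1.0; mean ± SD (n = 3).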

MCF7 [4] = experiment: Antiproliferative activity against human MCF7 cells assessed as inhibition of cell growth at 4 to 10 uM incubated for 72 hrs by MTT assay; format: functional, cell-based; conditions: dose 4-10 µM; outline: as §1
PC-3 [5] = experiment: Antiproliferative activity against human PC-3 cells assessed as inhibition of cell growth at 10 uM incubated for 72 hrs by MTT assay; format: functional; outline: as §1
[6] = target: T1, Retinoic acid receptor alpha (Homo sapiens) (UniProt P10276); experiment: Agonist activity at human RAR-alpha assessed as receptor transactivation at 500 to 20000 nM incubated for 24 hrs by luciferase reporter gene assay; conditions: dose 500-20000 nM
T1 sequence (whole entry): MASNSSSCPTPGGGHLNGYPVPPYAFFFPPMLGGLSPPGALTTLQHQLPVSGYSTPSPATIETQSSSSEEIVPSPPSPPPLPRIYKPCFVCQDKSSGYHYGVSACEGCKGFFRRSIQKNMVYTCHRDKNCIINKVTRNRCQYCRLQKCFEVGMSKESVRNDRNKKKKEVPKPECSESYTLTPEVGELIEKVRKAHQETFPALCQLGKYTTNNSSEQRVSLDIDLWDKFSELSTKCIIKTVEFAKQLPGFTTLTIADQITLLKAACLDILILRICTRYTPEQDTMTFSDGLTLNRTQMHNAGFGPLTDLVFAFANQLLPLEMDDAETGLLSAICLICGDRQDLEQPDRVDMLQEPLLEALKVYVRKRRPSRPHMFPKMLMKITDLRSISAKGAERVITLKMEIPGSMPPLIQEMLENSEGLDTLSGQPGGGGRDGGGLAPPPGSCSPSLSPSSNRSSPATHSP
Outline: (§3)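 INDIGO RARα or RXRα reporter cells seeded, then medium containing compound added (0.5, 1, 4, 10, 20 μM); 24 h at 37 °C. Medium removed, luciferase detection reagent added, light emission read. 9-cis-retinoic acid (0.5–500 nM) served as positive control. Three replicate wells per vehicle control; mean ± SD (n = 3).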

[7] = target: T2, Retinoic acid receptor RXR-alpha (Homo sapiens) (UniProt P19793); experiment: Agonist activity at human RXR-alpha assessed as receptor transactivation at 500 to 20000 nM incubated for 24 hrs by luciferase reporter gene assay; conditions: dose 500-20000 nM; outline: as §3
T2 sequence (whole entry): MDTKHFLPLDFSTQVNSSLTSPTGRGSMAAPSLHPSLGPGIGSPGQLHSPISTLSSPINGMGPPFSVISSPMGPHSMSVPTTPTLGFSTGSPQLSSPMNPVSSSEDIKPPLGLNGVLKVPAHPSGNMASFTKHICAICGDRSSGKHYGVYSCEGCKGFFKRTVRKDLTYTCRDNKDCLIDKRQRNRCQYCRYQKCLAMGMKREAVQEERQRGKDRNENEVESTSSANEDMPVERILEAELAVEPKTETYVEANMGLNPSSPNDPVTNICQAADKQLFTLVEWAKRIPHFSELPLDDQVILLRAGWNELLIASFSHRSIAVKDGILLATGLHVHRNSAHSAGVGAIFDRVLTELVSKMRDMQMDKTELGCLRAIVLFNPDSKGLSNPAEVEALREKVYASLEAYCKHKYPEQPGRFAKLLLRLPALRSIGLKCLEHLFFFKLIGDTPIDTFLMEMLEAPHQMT

MCF7 [8] = experiment: Induction of cell cycle arrest in human MCF7 cells at 10 uM incubated for 24 hrs by propidium iodide staining based flow cytometry; format: functional
Outline: (§4)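 Cells seeded at 2 × 10^4 cells/mL and grown 24 h, then given 10 μM compound or DMSO for 24 h. Harvested cells fixed in 70% ethanol at 4 °C overnight, washed twice with PBS, and treated with 100 μg/mL RNase A (37 °C, 30 min). Stained with 10 μg/mL propidium iodide; cell cycle analysed by flow cytometry.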

PC-3 [9] = experiment: Induction of cell cycle arrest in human PC-3 cells at 10 uM incubated for 24 hrs by propidium iodide staining based flow cytometry; format: functional; outline: as §4
MCF7 [10] = experiment: Induction of apoptosis in human MCF7 cells assessed as accumulation of cells at subG1 phase at 10 uM incubated for 24 hrs by propidium iodide staining based flow cytometry; format: functional, cell-based; outline: as §4
PC-3 [11] = experiment: Induction of apoptosis in human PC-3 cells assessed as accumulation of cells at subG1 phase at 10 uM incubated for 24 hrs by propidium iodide staining based flow cytometry; format: functional, cell-based; outline: as §4
MCF7 [12] = experiment: Effect on Bcl-2 protein expression in human MCF7 cells at 10 uM incubated for 72 hrs by immunoblotting analysis; format: functional, cell-based; outline: as §2
PC-3 [13] = experiment: Effect in Bcl-2 protein expression in human PC-3 cells at 10 uM incubated for 72 hrs by immunoblotting analysis; format: functional, cell-based; outline: as §2
MCF7 [14] = experiment: Effect in Bcl-xL protein expression in human MCF7 cells at 10 uM incubated for 72 hrs by immunoblotting analysis; format: functional, cell-based; outline: as §2
PC-3 [15] = experiment: Effect in Bcl-xL protein expression in human PC-3 cells at 10 uM incubated for 72 hrs by immunoblotting analysis; format: functional, cell-based; outline: as §2
MCF7 [16] = experiment: Inhibition of ERK phosphorylation in human MCF7 cells at 10 uM incubated for 72 hrs by immunoblotting analysis; format: cell-based; outline: as §2
PC-3 [17] = experiment: Inhibition of ERK phosphorylation in human PC-3 cells at 10 uM incubated for 72 hrs by immunoblotting analysis; format: cell-based; outline: as §2
MCF7 [18] = experiment: Induction of autophagy in human MCF7 cells assessed as increase in LC3-II protein expression at 10 uM incubated for 72 hrs by immunoblotting analysis relative to control; format: functional
Outline: (§5)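 Cells seeded at 2 × 10^4 cells/mL and grown 24 h at 37 °C in 5% CO2 in RPMI 1640 with 10% FBS and 1 mM HEPES. They were then treated 72 h with compound at 10 μM or with DMSO control. Whole-cell lysates were made in NP40 buffer, protein measured by BCA, and samples run on SDS-PAGE. LC3 was probed with β-actin as loading control. Control was set to 1.0; mean ± SD, n = 3.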

PC-3 [19] = experiment: Induction of autophagy in human PC-3 cells assessed as increase in LC3-II protein expression at 10 uM incubated for 72 hrs by immunoblotting analysis relative to control; format: functional; outline: as §5
PC-3 [20] = experiment: Inhibition of Akt phosphorylation in human PC-3 cells assessed as decrease in phosphorylated Akt level at 10 uM incubated for 72 hrs by immunoblotting analysis; format: cell-based; outline: as §2
PC-3 [21] = experiment: Antiproliferative activity against human PC-3 cells assessed as inhibition of cell growth at 4 to 10 uM incubated for 72 hrs by MTT assay; format: functional, cell-based; conditions: dose 4-10 µM; outline: as §1
MCF7 [22] = experiment: Antiproliferative activity against human MCF7 cells assessed as inhibition of cell growth at 1 to 10 uM incubated for 72 hrs by MTT assay; format: functional, cell-based; conditions: dose 1-10 µM; outline: as §1
MCF7 [23] = experiment: Antiproliferative activity against human MCF7 cells assessed as inhibition of cell growth incubated for 72 hrs by MTT assay; format: functional, cell-based; conditions: dose 1-10 µM; outline: as §1
MCF7 [24] = experiment: Antiproliferative activity against human MCF7 cells assessed as inhibition of cell growth at 10 uM incubated for 72 hrs by MTT assay; format: functional; outline: as §1
PC-3 [25] = experiment: Antiproliferative activity against human PC-3 cells assessed as inhibition of cell growth incubated for 72 hrs by MTT assay; format: functional, cell-based; conditions: dose 1-10 µM; outline: as §1
PC-3 [26] = experiment: Antiproliferative activity against human PC-3 cells assessed as inhibition of cell growth at 1 uM incubated for 72 hrs by MTT assay; format: functional; outline: as §1
PC-3 [27] = experiment: Antiproliferative activity against human PC-3 cells assessed as inhibition of cell growth at 1 to 10 uM incubated for 72 hrs by MTT assay; format: functional, cell-based; conditions: dose 1-10 µM; outline: as §1

SMILES: CC1=C(/C=C/C(C)=C/C=C/C(C)=C/C(=O)O)C(C)(C)CCC1 [TRETINOIN]
- inhibition at 4 µM (MCF7 [1]): 37%
- inhibition at 4 µM (PC-3 [2]): 18%

SMILES: O=C(O)CCCCCCCCCCC(=O)Nc1ccc(O)cc1
- inhibition (MCF7 [3]): Active
- inhibition at 4 µM (MCF7 [1]): 40%
- inhibition at 4 µM (PC-3 [2]): 54%
- Activity (MCF7 [4]): Active
- inhibition at 10 µM (PC-3 [5]): 70%
- Activity [6]: inactive
- Activity [7]: inactive
- Activity (MCF7 [8]): inactive
- Activity (PC-3 [9]): inactive
- Activity (MCF7 [10]): inactive
- Activity (PC-3 [11]): inactive
- Activity (MCF7 [12]): inactive
- Activity (PC-3 [13]): inactive
- Activity (MCF7 [14]): inactive
- Activity (PC-3 [15]): inactive
- inhibition (MCF7 [16]): inactive
- inhibition (PC-3 [17]): inactive
- fold change (FC) (MCF7 [18]): 1.6
- fold change (FC) (PC-3 [19]): 1.5
- inhibition (PC-3 [20]): 35%

SMILES: O=C(O)CCCCCCCCC(=O)Nc1ccc(O)cc1
- inhibition at 4 µM (MCF7 [1]): 28%
- Activity (MCF7 [4]): Active
- Activity (PC-3 [21]): inactive

SMILES: COC(=O)CCCCCCCCCNc1ccc(O)cc1
- Activity (MCF7 [22]): inactive

SMILES: O=C(O)CCCCCCC(=O)Nc1ccc(O)cc1
- inhibition at 4 µM (MCF7 [1]): 30%
- Activity (MCF7 [4]): Active
- Activity (PC-3 [21]): inactive

SMILES: CCCCCCCCCCNc1ccc(O)cc1
- Activity (MCF7 [23]): Dose-Dependent Effect
- inhibition at 4 µM (MCF7 [1]): 31%
- inhibition at 10 µM (MCF7 [24]): 51%
- Activity (PC-3 [25]): Dose-Dependent Effect
- inhibition at 1 µM (PC-3 [26]): 65%

SMILES: O=C(O)CCCCCCCNc1ccc(O)cc1
- Activity (MCF7 [22]): inactive
- Activity (PC-3 [27]): inactive

SMILES: O=C(O)CCCCCCCCCNc1ccc(O)cc1
- Activity (MCF7 [22]): inactive
- Activity (PC-3 [27]): inactive

SMILES: CCCCCCCCCCCCNc1ccc(O)cc1
- Activity (MCF7 [23]): Dose-Dependent Effect
- inhibition at 4 µM (MCF7 [1]): 61%
- inhibition at 10 µM (MCF7 [24]): 73%
- Activity (PC-3 [25]): Dose-Dependent Effect
- inhibition at 1 µM (PC-3 [26]): 91%

SMILES: COC(=O)CCCCCCCCCCCNc1ccc(O)cc1
- Activity (MCF7 [22]): inactive
- inhibition at 10 µM (PC-3 [5]): 10%

SMILES: CCCCCCCC(=O)Nc1ccc(O)cc1
- Activity (MCF7 [4]): inactive
- Activity (PC-3 [21]): Active
- inhibition at 10 µM (PC-3 [5]): 45%

SMILES: CCCCCCCCNc1ccc(O)cc1
- Activity (MCF7 [23]): Dose-Dependent Effect
- inhibition at 4 µM (MCF7 [1]): 14%
- inhibition at 10 µM (MCF7 [24]): 45%
- Activity (PC-3 [25]): Dose-Dependent Effect
- inhibition at 1 µM (PC-3 [26]): 33%

SMILES: COC(=O)CCCCCCCNc1ccc(O)cc1
- Activity (MCF7 [22]): inactive

SMILES: COC(=O)CCCCCCC(=O)Nc1ccc(O)cc1
- Activity (MCF7 [22]): inactive

SMILES: O=C(O)CCCCCCCCCCCNc1ccc(O)cc1
- Activity (MCF7 [22]): inactive
- Activity (PC-3 [27]): inactive

SMILES: COC(=O)CCCCCCCCCCC(=O)Nc1ccc(O)cc1
- Activity (MCF7 [22]): inactive
- inhibition at 10 µM (PC-3 [5]): 10%

SMILES: CCCCCCCCCCCC(=O)Nc1ccc(O)cc1
- Activity (MCF7 [4]): inactive
- Activity (PC-3 [21]): Active
- inhibition at 10 µM (PC-3 [5]): 24%

SMILES: COC(=O)CCCCCCCCC(=O)Nc1ccc(O)cc1
- Activity (MCF7 [22]): inactive

SMILES: CCCCCCCCCC(=O)Nc1ccc(O)cc1
- Activity (MCF7 [4]): inactive
- Activity (PC-3 [21]): Active
- inhibition at 10 µM (PC-3 [5]): 43%
